Article PMC6467801 (Journal of medicinal chemistry, 2018)

Tests used:
full length SHP2 = target: T1, full length SHP2 (Homo sapiens, UniProt Q06124); test: In vitro phosphatase activity assay, phospho-peptide substrate, Malachite Green; type: biochemical; conditions: for inhibition of SHP2 phosphatase activity (qualitative): phospho-peptide substrate
T1 sequence (Q06124 1-593): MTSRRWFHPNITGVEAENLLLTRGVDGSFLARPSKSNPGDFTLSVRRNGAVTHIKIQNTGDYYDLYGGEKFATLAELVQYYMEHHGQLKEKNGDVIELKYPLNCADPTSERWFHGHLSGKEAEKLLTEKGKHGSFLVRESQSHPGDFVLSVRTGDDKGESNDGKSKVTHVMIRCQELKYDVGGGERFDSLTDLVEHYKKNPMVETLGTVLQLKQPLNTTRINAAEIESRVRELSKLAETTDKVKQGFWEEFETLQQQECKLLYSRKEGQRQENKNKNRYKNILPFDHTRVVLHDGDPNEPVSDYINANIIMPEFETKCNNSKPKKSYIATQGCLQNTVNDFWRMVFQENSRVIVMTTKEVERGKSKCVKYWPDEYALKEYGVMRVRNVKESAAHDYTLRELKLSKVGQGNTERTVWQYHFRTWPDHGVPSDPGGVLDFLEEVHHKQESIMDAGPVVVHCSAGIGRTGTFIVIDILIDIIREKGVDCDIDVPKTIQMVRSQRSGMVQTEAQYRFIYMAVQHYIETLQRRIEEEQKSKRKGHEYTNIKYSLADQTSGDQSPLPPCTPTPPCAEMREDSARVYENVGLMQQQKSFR
Outline: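 Purified full-length SHP2 (0.1 μg) was preincubated with test compound for 30 min at room temperature in 25 mM Tris-HCl pH 7.4, 50 mM NaCl, 5 mM DTT, 2.5 mM EDTA. Phospho-peptide (also an N-SH2 activator) was added to 50 µM final and incubated 30 °C, 30 min. Freed phosphate was read by Malachite Green at OD620. Lineweaver-Burk used 0, 10, 20 μM; mean ± SD, three experiments.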

full length SHP1 = full length SHP1 (Homo sapiens, UniProt P29350); test: In vitro phosphatase activity assay, phospho-peptide substrate, Malachite Green; type: biochemical; conditions: data not shown
cells = test: Acute toxicity in cells; type: cell-based
[1] = tested on: SHP2 (full length WT, E76K, PTP domain); test: Phosphatase assay with pNPP as the substrate; type: biochemical; conditions: 1 at 10 μM; any form of SHP2 protein
Outline: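 SHP2 enzyme (0.1 μg; full-length WT, E76K or PTP domain) was incubated with test compound for 15 min at 37 °C in 25 mM Tris-HCl pH 7.4, 50 mM NaCl, 5 mM DTT, 2.5 mM EDTA. pNPP was added to 0.9 mg/ml final and incubated a further 15 min at 37 °C. Read-out was OD405. Three independent experiments.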

[2] = target: T2, full length WT SHP2 GST-fusion protein (Homo sapiens, UniProt Q06124); test: Fluorescence titration; type: binding; conditions: SHP2 3.0 µM, dose-dependent
T2 sequence (Q06124 1-593): T1 sequence (Q06124 1-593)
Outline: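 GST-fusion full-length WT SHP2 was held at 3.0 μM in 20 mM Tris-HCl, pH 7.5, and titrated with rising test compound. Excitation was 295 nm and emission was read 360–500 nm. Inhibitor-alone fluorescence was subtracted. Relative intensity was plotted against log molar concentration. Three independent experiments; mean ± SD of triplicates from one representative run.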

His-tagged SHP2 = target: T3, His-tagged SHP2 (Homo sapiens, UniProt Q06124); test: Thermal shift assay; type: binding; conditions: 5, 10, 60 µM
T3 sequence (Q06124 1-593): T1 sequence (Q06124 1-593)
Outline: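 His-tagged SHP2 (1 µg) in 50 mM Tris-HCl pH 8.0, 500 mM NaCl, 50 mM imidazole was mixed with 5x Sypro Orange stock, 20 µl reaction. Test compound in DMSO was added to 5, 10 or 60 µM final; 1% DMSO served as control. Samples were heated 22–95 °C in 1 °C steps every 50 sec, and Tm was taken from melting curves. Mean ± SD of three independent experiments.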

Ba/F3 cells [3] = test: IL-3 dependent cell proliferation; type: cell-based, murine; conditions: IL-3 1.0 ng/mL, 48 hours
Outline: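 Cell numbers were read 48 hours after treatment with the One Solution Cell Proliferation Assay kit. Three experiments; mean ± SD of triplicates from one representative experiment.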

Ba/F3 cells [4] = test: IL-3-induced signaling, immunoblotting of p-Erk, p-Akt, p-Jak2, p-Stat5; type: cell-based, murine; conditions: 4 hours pretreatment, IL-3 2.0 ng/mL, dose-dependent
Outline: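 Ba/F3 cells were starved overnight in serum- and cytokine-free RPMI1640, given test compound for 4 h, then stimulated with IL-3 2 ng/mL. Stimulation was 10 min for the dose series, or a time course at 20 µM. Cells were lysed in RIPA with NaF, Na3VO4 and protease inhibitors. 50 μg protein per lane went through SDS-PAGE and phospho-antibody immunoblotting with ECL. Blots were reprobed for total proteins. Three independent experiments.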

[5] = tested on: mouse embryonic fibroblasts (WT, PTPN11 knockout, PTPN11 E76K/+); test: MEF proliferation; type: cell-based; conditions: 6 μM
Outline: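 Ptpn11 fl/fl and +/+ MEFs were infected with adeno-Cre, then treated with test compound at 6 μM or DMSO. Growth was measured at 24, 48 and 72 h with the One Solution Cell Proliferation kit, and SHP2 loss was confirmed by immunoblot. Ptpn11 E76K/+ and +/+ MEFs at 6 μM were counted with the same kit. Three experiments; mean ± SD of triplicates from one representative.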

H661 cells (PTPN11 N58S) = test: Lung cancer cell proliferation; type: cell-based, human; conditions: 48 hours, dose-dependent; more sensitive than H596
Outline: (§1)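 Human lung cancer H661 (PTPN11 N58S/+) and H596 (WT PTPN11) cells were exposed to graded test compound for 48 hours, with DMSO controls. Cell number was measured by One Solution Cell Proliferation Assay kit. Three experiments; mean ± SD of triplicates from one representative experiment.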

H596 cells (WT PTPN11) = test: Lung cancer cell proliferation; type: cell-based, human; conditions: 48 hours, dose-dependent
Outline: as §1

H661 cells = test: Cell cycle analysis, propidium iodide staining and FACS; type: cell-based, human; conditions: 10 and 20 μM, 24 hours
Outline: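 H661 cells (PTPN11 N58S/+) were treated with test compound at 0, 10 or 20 μM, stained with propidium iodide and analysed by FACS. Profiles are representative of three independent experiments.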

[6] = tested on: myeloid progenitors from PTPN11 E76K/+ mice; test: Colony-forming unit assay, mouse bone marrow cells; type: cell-based; conditions: GM-CSF 1.0 ng/mL, 7 days, vs WT control cells
Outline: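 Bone marrow from Ptpn11E76K/+/Mx1-Cre+ and Ptpn11+/+/Mx1-Cre+ mice was plated at 2×10^4 cells/mL in 0.9% methylcellulose IMDM (30% FBS, glutamine, β-mercaptoethanol, GM-CSF 1.0 ng/mL) with graded test compound or DMSO. Cultures ran 7 days at 37 °C in 5% CO2. Myeloid colonies (CFU-GM, CFU-M) were counted and normalized to WT DMSO colonies. Mean ± SD of three independent experiments.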

[7] = tested on: myeloid blasts from JMML patients with the PTPN11 E76K/+ mutation; test: Colony-forming unit assay, JMML patient cells; type: cell-based, human; conditions: GM-CSF 1.0 ng/mL, 14 days

Sequence of full length SHP1 (P29350 whole entry): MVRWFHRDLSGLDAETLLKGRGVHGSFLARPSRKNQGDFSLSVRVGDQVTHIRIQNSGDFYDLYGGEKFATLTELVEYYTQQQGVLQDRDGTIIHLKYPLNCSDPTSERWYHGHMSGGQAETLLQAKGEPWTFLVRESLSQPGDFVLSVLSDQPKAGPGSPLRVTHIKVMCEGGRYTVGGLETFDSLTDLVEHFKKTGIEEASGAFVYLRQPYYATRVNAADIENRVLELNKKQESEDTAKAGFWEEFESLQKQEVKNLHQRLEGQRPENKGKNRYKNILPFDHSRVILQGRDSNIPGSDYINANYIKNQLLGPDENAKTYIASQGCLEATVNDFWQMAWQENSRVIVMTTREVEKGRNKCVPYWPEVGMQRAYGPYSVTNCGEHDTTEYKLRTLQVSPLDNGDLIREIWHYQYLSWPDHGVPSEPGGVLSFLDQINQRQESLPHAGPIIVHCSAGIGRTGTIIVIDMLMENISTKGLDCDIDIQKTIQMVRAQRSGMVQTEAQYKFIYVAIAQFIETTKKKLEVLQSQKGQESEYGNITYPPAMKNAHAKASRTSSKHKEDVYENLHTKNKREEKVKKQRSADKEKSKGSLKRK

## CCOc1cc(O)c(C(=O)/C=C/c2ccc(Cl)cc2Cl)cc1CN1CCNCC1C (stereo not drawn) [LY5]
Full length SHP2
  inhibition of SHP2 phosphatase activity (qualitative): good effects on SHP2
Full length SHP1
  inhibition of SHP1 relative to SHP2 (qualitative): inhibited the SHP1 phosphatase to a similar extent

## CCOc1cc(O)c(C(=O)/C=C/c2ccc(Cl)cc2Cl)cc1CN1C[C@@H](O)C[C@@H]1C(C)=O [LY7]
cells
  toxicity in cells: acute toxicity in cells

## CCOc1cc(O)c(C(=O)/C=C/c2ccc(Cl)cc2Cl)cc1CN(CC)CC [LY3]
Full length SHP2
  inhibition of SHP2 phosphatase activity (qualitative): good effects on SHP2
Full length SHP1
  inhibition of SHP1 relative to SHP2 (qualitative): inhibited the SHP1 phosphatase to a similar extent

## CCOc1cc(O)c(C(=O)/C=C/c2ccc(Cl)cc2Cl)cc1CN1CCCCC1 [LY1]
cells
  toxicity in cells: acute toxicity in cells

## CCOc1cc(O)c(C(=O)/C=C/c2ccc(Cl)cc2Cl)cc1CN1CCC=C(n2c(=O)[nH]c3ccccc32)C1 [compound 1, (E)-1-(1-(5-(3-(2,4-dichlorophenyl)acryloyl)-2-ethoxy-4-hydroxybenzyl)-1,2,5,6-tetrahydropyridin-3-yl)-1H-benzo[d]imidazol-2(3H)-one]
Full length SHP2; 0, 10, 20 μM, Vmax decreased, Km increased
  type of inhibition (Lineweaver-Burk plot): mixed type inhibitor
Full length SHP2; 0.001% Triton X-100 in assay buffer
  inhibitory function in presence of Triton X-100: not decreased
Full length SHP2; 0.01% Triton X-100
  inhibition of SHP2 in presence of Triton X-100: diminished
Full length SHP2
  inhibition of SHP2 phosphatase activity (qualitative): most active compound among the remaining compounds
Full length SHP2; washing
  1/SHP2 binding after extensive washing of enzyme-inhibitor complex: stable
[1]
  effect on capability of SHP2 to dephosphorylate pNPP: did not affect
[2]
  quenching of SHP2 fluorescence: strong quenching
His-tagged SHP2
  shift in melting temperature (Tm): dose-dependent right shifts
Ba/F3 cells [3]
  cell growth: significantly suppressed cell growth
Ba/F3 cells [4]
  IL-3-induced activation (phosphorylation) of Erk, Akt, Jak2, Stat5: inhibited
[5]
  cell growth of PTPN11 E76K/+ MEFs: significantly decreased cell growth
[5]; 24, 48, 72 hours
  proliferation of WT MEFs: markedly decreased
[5]; PTPN11 knockout
  proliferation of PTPN11-depleted MEFs: did not show a significant effect
H661 cells (PTPN11 N58S)
  proliferation of H661 cells: inhibited proliferation
H596 cells (WT PTPN11)
  proliferation of H596 cells: inhibited proliferation
H661 cells
  cell cycle change: pronounced G2/M arrest
[6]
  inhibition of colony-forming capability of SHP2 E76K-expressing progenitors: much more sensitive than control cells
[7]
  colony formation of JMML myeloid blasts: exquisitely sensitive
